From ChEMBL document CHEMBL4330067, “Synthesis and mechanistic studies of diketo acids and their bioisosteres as potential antibacterial agents” (Eur J Med Chem, 2019)
Converted amounts (≈) assume the structure as drawn. The source made the active and inactive calls. The rule behind the calls is not given here.

Assays:
Pseudomonas aeruginosa = assay: Antibacterial activity against Pseudomonas aeruginosa MTCC 2453 after 24 hrs by broth dilution assay; format: functional; conditions: MTCC 2453, 24 h
Outline: (§1)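 Broth dilution per NCCLS in nutrient broth, serial dilutions 1000 to 7.8 µg/mL, DMSO below 4% final. Inoculum approx. 2.5×10⁶ cells/mL, 37 °C with shaking at 150 rpm for 24 h. MIC taken as the lowest concentration with no visible growth. Ciprofloxacin served as positive control.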

Escherichia coli [1] = assay: Induction of cellular damage in Escherichia coli assessed as distorted cell membrane at MIC after 1 hr by TEM analysis; format: functional, organism-based
Enterococcus faecalis [2] = assay: Anti-biofilm activity against Enterococcus faecalis after 24 hrs by XTT assay; format: functional, organism-based
Outline: (§2)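 Biofilm XTT reduction assay: serial dilutions 1000 to 7.8 µg/mL in tryptic soy broth, inoculum approx. 5×10⁵ CFU/mL, 37 °C for 24 h static. Non-adherent cells removed by PBS wash, XTT added, 90 min at 37 °C in dark, absorbance at 490 nm. IC50 (50% inhibition of biofilm formation) read from dose-response curves.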

Escherichia coli [3] = assay: Anti-biofilm activity against Escherichia coli assessed as poor cell density at 2MIC after 24 hrs by SEM analysis; format: functional, organism-based
Escherichia coli [4] = assay: Antibacterial activity against Escherichia coli MRAE33 at 1024 ug/mL after 24 hrs by broth dilution assay relative to control; format: functional
Outline: (§3)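 Multidrug-resistant E. coli isolates in Luria broth, test range 8 to 1024 µg/mL (ciprofloxacin 0.49 to 63.3 µg/mL). Inoculum 10 µL of a 1000-fold diluted 0.1 OD600 culture, incubated overnight at 37 °C. OD read at 600 nm. % inhibition = (a−b)/a×100, with media and compound-colour blanks subtracted.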

Escherichia coli [5] = assay: Synergistic antibacterial activity against Escherichia coli MRAE33 after 18 hrs in presence of ciprofloxacin by checkerboard method; format: functional; conditions: MRAE33, 18 h
Outline: (§4)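 Checkerboard combination with ciprofloxacin in Mueller-Hinton broth: compound 1024 to 16 µg/mL crossed with ciprofloxacin 128 to 2 µg/mL. Inoculum 5×10⁵ CFU/mL suspension, 18 h at 37 °C. Fractional inhibitory concentration index derived from the combination.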

Enterococcus faecalis [6] = assay: Inhibition of Enterococcus faecalis methionine aminopeptidase 1A at 100 uM using Met-AMC as substrate relative to control
Outline: (§5)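 Purified MetAP at 4 µM in 50 mM HEPES with 150 mM KCl and CoCl2 at 3 molar equivalents of enzyme. pH 7.5 for SpMetAP1a and EfMetAP1a, pH 8.0 for HsMetAP1b. Substrate L-Met-AMC at 50, 100 and 150 µM. Compounds (10 mM DMSO stocks) tested over 1 to 120 µM for % inhibition; Ki by Dixon method.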

[7] = test system: Mycobacterium tuberculosis; assay: Inhibition of Mycobacterium tuberculosis methionine aminopeptidase 1C at 100 uM using Met-AMC as substrate relative to control
Outline: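 Purified MtMetAP1c (4 µM) in 50 mM Hepes pH 7.5 with 150 mM KCl and CoCl2 at three molar equivalents of enzyme. Substrate was L-Met-AMC at 50, 100 or 150 µM. Compounds came from 10 mM DMSO stocks. Percent inhibition was taken against the uninhibited control.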

Escherichia coli [8] = assay: Antibacterial activity against Escherichia coli MRC24 after overnight incubation; format: functional; outline: as §3
Escherichia coli [9] = assay: Antibacterial activity against Escherichia coli MROB11 after overnight incubation; format: functional; outline: as §3
Escherichia coli [10] = assay: Antibacterial activity against Escherichia coli MRA11 at 512 ug/mL after 24 hrs by broth dilution assay relative to control; format: functional; outline: as §3
Escherichia coli [11] = assay: Bactericidal activity against Escherichia coli at 1 to 2 times MIC after 24 hrs by spectrophotometric analysis; format: functional, organism-based
Outline: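 Growth kinetics in 50 mL nutrient broth seeded at approx. 2×10⁶ cells/mL, compound at 2MIC, MIC and ½MIC, 37 °C at 160 rpm. Ciprofloxacin 10 µg/mL as positive control. 1 mL aliquots taken every 2 h from 0 to 22 h. Turbidity read at 600 nm and OD plotted against time.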

Klebsiella pneumoniae = assay: Antibacterial activity against Klebsiella pneumoniae ATCC 700603 after 24 hrs by broth dilution assay; format: functional; conditions: Klebsiella pneumoniae, 700603, 24 h; outline: as §1
Escherichia coli [12] = assay: Anti-biofilm activity against Escherichia coli after 24 hrs by XTT assay; format: functional, organism-based; outline: as §2
Escherichia coli [13] = assay: Synergistic antibacterial activity against Escherichia coli MRC17 assessed as fractional inhibitory concentration index after 18 hrs in presence of ciprofloxacin by checkerboard method; format: functional
Outline: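 Checkerboard combination against MDR E. coli. Test agent gradient 1024–16 µg/mL crossed with ciprofloxacin 128–2 µg/mL in Mueller-Hinton broth. Wells were inoculated with a 5 × 10⁵ CFU/mL suspension and incubated 18 h at 37 °C. Interaction was expressed as the fractional inhibitory concentration index (FICI).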

Escherichia coli [14] = assay: Antibacterial activity against Escherichia coli MRC24 at 512 ug/mL after 24 hrs by broth dilution assay relative to control; format: functional; outline: as §3
Streptococcus pneumoniae [15] = assay: Induction of cellular damage in Streptococcus pneumoniae assessed as distorted cell membrane at MIC after 1 hr by TEM analysis; format: functional, organism-based
Escherichia coli [16] = assay: Antibacterial activity against Escherichia coli MRAE26 at 1024 ug/mL after 24 hrs by broth dilution assay relative to control; format: functional; outline: as §3
Escherichia coli [17] = assay: Antibacterial activity against Escherichia coli MRA11 after overnight incubation; format: functional; outline: as §3
Homo sapiens = organism: Homo sapiens; assay: Inhibition of human methionine aminopeptidase 1B at 100 uM using Met-AMC as substrate relative to control; outline: as §5
Enterococcus faecalis [18] = assay: Antibacterial activity against Enterococcus faecalis MTCC 439 after 24 hrs by broth dilution assay; format: functional; conditions: MTCC 439, 24 h; outline: as §1
CHO = assay: Cytotoxicity against CHO cells at 50 ug/mL after 48 hrs by MTT assay; format: cell-based, Cricetulus griseus; conditions: chinese hamster
Outline: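 MTT assay: cells maintained in DMEM with 10% FBS and penicillin/streptomycin at 37 °C, 5% CO2. Seeded at approx. 2×10⁴ cells/well, 24 h before treatment, then exposed to 10 to 400 µg/mL for 48 h at 37 °C. MTT (5 mg/mL stock in PBS) added for 4 h, formazan dissolved in DMSO, A570 read. Triplicate wells; viability given relative to untreated cells.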

Escherichia coli [19] = assay: Antibacterial activity against Escherichia coli MRAE26 after overnight incubation; format: functional; outline: as §3
Streptococcus pneumoniae [20] = assay: Inhibition of Streptococcus pneumoniae methionine aminopeptidase 1A at 100 uM using Met-AMC as substrate relative to control; outline: as §5
Escherichia coli [21] = assay: Antibacterial activity against Escherichia coli MRAE32 at 512 ug/mL after 24 hrs by broth dilution assay relative to control; format: functional; outline: as §3
[22] = Inhibition of human methionine aminopeptidase 1B using Met-AMC as substrate by Dixon method; outline: as §5
Escherichia coli [23] = assay: Antibacterial activity against Escherichia coli MRAE32 after overnight incubation; format: functional; outline: as §3
Escherichia coli [24] = assay: Synergistic antibacterial activity against Escherichia coli MRA11 after 18 hrs in presence of ciprofloxacin by checkerboard method; format: functional; conditions: MRA11, 18 h; outline: as §4
Salmonella typhimurium = assay: Antibacterial activity against Salmonella typhimurium MTCC 3224 after 24 hrs by broth dilution assay; format: functional, Salmonella enterica subsp. enterica serovar Typhimurium; conditions: Salmonella enterica, MTCC 3224, 24 h; outline: as §1

SMILES: Cc1c(C(=O)/C=C(\O)C(=O)N[C@H](C)C(=O)O)oc2ccc(Br)cc12
- MIC (Pseudomonas aeruginosa): 250 µg/mL (≈ 631 µM)
- Activity (Escherichia coli [1]): Active
- IC50 (Enterococcus faecalis [2]): 1240 µg/mL (≈ 3140 µM)
- Activity (Escherichia coli [3]): Active
- Activity (Escherichia coli [4]): >95%
- MIC (Escherichia coli [5]): 16 µg/mL
- inhibition (Enterococcus faecalis [6]): 92.7%
- inhibition [7]: 87.7%
- ICmax (Escherichia coli [8]): 512 µg/mL
- ICmax (Escherichia coli [9]): 512 µg/mL
- Activity (Escherichia coli [10]): 100%
- Activity (Escherichia coli [11]): Active
- MIC (Klebsiella pneumoniae): 500 µg/mL (≈ 1260 µM)
- IC50 (Escherichia coli [12]): 0.404 µg/mL (≈ 1.02 µM)
- fractional inhibitory concentration index (FICI) (Escherichia coli [13]): 1.5
- Activity (Escherichia coli [14]): 100%
- Activity (Streptococcus pneumoniae [15]): Active
- Activity (Escherichia coli [16]): >95%
- ICmax (Escherichia coli [17]): 512 µg/mL
- MIC (Escherichia coli [17]; Escherichia coli, MRA11): 512 µg/mL (≈ 1290 µM)
- inhibition (Homo sapiens): 87.5%
- MIC (Enterococcus faecalis [18]): 125 µg/mL (≈ 316 µM)
- Activity (CHO): Non-Toxic
- ICmax (Escherichia coli [19]): 1024 µg/mL
- inhibition (Streptococcus pneumoniae [20]): 98.2%
- Activity (Escherichia coli [21]): 100%
- Ki [22]: 22.1 µM
- ICmax (Escherichia coli [23]): 512 µg/mL
- MIC (Escherichia coli [24]): 512 µg/mL
- MIC (Salmonella typhimurium): 500 µg/mL (≈ 1260 µM)
